Results taken from ChEMBL document CHEMBL1914438, “Synthesis and biological activity of novel N-cycloalkyl-(cycloalkylaryl)-2-[(3-R-2-oxo-2H-[1,2,4]triazino[2,3-c]quinazoline-6-yl)thio]acetamides” (2011).
Active and inactive are the calls of the source. The rule behind the calls is not given here.

Experiments:
[1] = system: Photobacterium leiognathi; assay: Antibacterial activity against Photobacterium leiognathi Sh1 assessed as inhibition of bacterial luminescence at 0.1 mg/mL after 10 mins by bioluminometry-based acute action test; format: functional; design: scale not given: the % may be the effect or the level left
Outline: (§1)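 Marine P. leiognathi Sh1 (Azov Sea shrimp isolate) diluted in chloride solution to 10^5 cells/mL; compounds suspended in DMSO mixed with 1 mL bacterial suspension. Acute test: 10 min at 25 °C, then bioluminescence measured by bioluminometer as % of compound-free control. Tetracycline reference.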

[2] = system: Photobacterium leiognathi; assay: Antibacterial activity against Photobacterium leiognathi Sh1 assessed as inhibition of bacterial luminescence at 0.1 mg/mL after 10 mins by bioluminometry-based chronic action test; format: functional; design: scale not given: the % may be the effect or the level left
Outline: (§2)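 Chronic (growth plus luminescence) test with P. leiognathi Sh1 at 10^5 cells/mL in chloride solution, compounds added in DMSO. After 10 min at 25 °C, growth medium added at 1:50 and the mix incubated 16–18 h at 30 °C. Luminescence then measured by bioluminometer as % of untreated control. Tetracycline reference.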

[3] = system: Photobacterium leiognathi; assay: Antibacterial activity against Photobacterium leiognathi Sh1 assessed as inhibition of bacterial luminescence at 0.25 mg/mL after 10 mins by bioluminometry-based chronic action test; format: functional; design: scale not given: the % may be the effect or the level left; outline: as §2
[4] = system: Photobacterium leiognathi; assay: Antibacterial activity against Photobacterium leiognathi Sh1 at 0.1 to 0.25 ug/mL; format: functional, organism-based
[5] = system: Escherichia coli; assay: Antibacterial activity against Escherichia coli at 1 to 5 mg/mL after 24 hrs by stiff-plate agar-diffusion method; format: functional, organism-based
Outline: (§3)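 Agar diffusion (stiff plate) with test substances at 5 mg/mL in grooves, allowed to diffuse into nutrient agar; inoculum 10^9 c.f.u./mL; bacteria incubated 24 h at 35 °C. Read-out: inhibition zone diameter (not sensitive 11–15 mm, sensitive 16–25 mm, highly sensitive >25 mm). Vancomycin and oxacillin as standards; three repeats.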

[6] = system: Staphylococcus aureus; assay: Antibacterial activity against Staphylococcus aureus at 1 to 5 mg/mL after 24 hrs by stiff-plate agar-diffusion method; format: functional, organism-based; outline: as §3
[7] = system: Mycobacterium; assay: Antibacterial activity against Mycobacterium luteum at 1 to 5 mg/mL after 24 hrs by stiff-plate agar-diffusion method; format: functional, organism-based; outline: as §3
[8] = system: Yamadazyma tenuis; assay: Antifungal activity against Candida tenuis at 1 to 5 mg/mL after 48 to 72 hrs by stiff-plate agar-diffusion method; format: functional, organism-based
Outline: (§4)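 Fungal plates run by stiff-plate agar diffusion, substances applied to grooves at 5 mg/mL; 10^9 c.f.u./mL cells; incubation 48–72 h at 28–30 °C. Inhibition zone diameter scored (11–15 mm not sensitive, 16–25 mm sensitive, >25 mm highly sensitive). Nystatin standard; experiments done three times.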

[9] = system: Aspergillus niger; assay: Antifungal activity against Aspergillus niger at 1 to 5 mg/mL after 48 to 72 hrs by stiff-plate agar-diffusion method; format: functional, organism-based; outline: as §4
[10] = system: CCRF-CEM; assay: Cytotoxicity against human CCRF-CEM cells assessed as cell growth at 10^-5 M after 48 hrs by SRB assay; format: functional; details: read-out: Activity
Outline: (§5)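 NCI 60-cell-line one-dose primary screen: cells inoculated and preincubated 24–48 h, then test agent added at a single 10^-5 M concentration for a further 48 h. Endpoint is sulforhodamine B protein staining read spectrophotometrically. Reported as percent growth relative to untreated control cells.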

[11] = system: SNB-75; assay: Cytotoxicity against human SNB75 cells assessed as cell growth at 10^-5 M after 48 hrs by SRB assay; format: functional; details: SNB-75, 48 h, read-out: Activity
Outline: (§6)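 NCI human tumor cell line panel from nine cancer types. Each line was inoculated and preincubated 24–48 h, then exposed to a single concentration (10^-5 M) for 48 h. Growth was read by sulforhodamine B protein staining, measured spectrophotometrically. Value reported as percent growth of treated cells relative to untreated controls.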

[12] = system: UO-31; assay: Cytotoxicity against human UO31 cells assessed as cell growth at 10^-5 M after 48 hrs by SRB assay; format: functional; details: UO-31, 48 h, read-out: Activity; outline: as §6
[13] = system: PC-3; assay: Cytotoxicity against human PC3 cells assessed as cell growth at 10^-5 M after 48 hrs by SRB assay; format: functional; details: PC-3, 48 h, read-out: Activity; outline: as §6
[14] = system: K562; assay: Cytotoxicity against human K562 cells assessed as cell growth at 10^-5 M after 48 hrs by SRB assay; format: functional; details: K562, 48 h, read-out: Activity; outline: as §5
[15] = system: SR; assay: Cytotoxicity against human SR cells assessed as cell growth at 10^-5 M after 48 hrs by SRB assay; format: functional; details: read-out: Activity; outline: as §6
[16] = system: A549; assay: Cytotoxicity against human A549 cells assessed as cell growth at 10^-5 M after 48 hrs by SRB assay; format: functional; details: A549, 48 h, read-out: Activity; outline: as §5
[17] = system: U-251; assay: Cytotoxicity against human U251 cells assessed as cell growth at 10^-5 M after 48 hrs by SRB assay; format: functional; details: U-251, 48 h, read-out: Activity; outline: as §6
[18] = system: M14; assay: Cytotoxicity against human M14 cells assessed as cell growth at 10^-5 M after 48 hrs by SRB assay; format: functional; details: M14, 48 h, read-out: Activity; outline: as §5
[19] = system: UACC-257; assay: Cytotoxicity against human UACC257 cells assessed as cell growth at 10^-5 M after 48 hrs by SRB assay; format: functional; details: UACC-257, 48 h, read-out: Activity; outline: as §6
[20] = system: SK-OV-3; assay: Cytotoxicity against human SKOV3 cells assessed as cell growth at 10^-5 M after 48 hrs by SRB assay; format: functional; details: SK-OV-3, 48 h, read-out: Activity; outline: as §6
[21] = system: Photobacterium leiognathi; assay: Antibacterial activity against Photobacterium leiognathi Sh1 assessed as inhibition of bacterial luminescence at 0.025 mg/mL after 10 mins by bioluminometry-based chronic action test; format: functional; design: scale not given: the % may be the effect or the level left; outline: as §2
[22] = system: Photobacterium leiognathi; assay: Antibacterial activity against Photobacterium leiognathi Sh1 assessed as inhibition of bacterial luminescence at 0.25 mg/mL after 10 mins by bioluminometry-based acute action test; format: functional; design: scale not given: the % may be the effect or the level left; outline: as §1
[23] = system: Photobacterium leiognathi; assay: Antibacterial activity against Photobacterium leiognathi Sh1 assessed as inhibition of bacterial luminescence at 0.025 mg/mL after 10 mins by bioluminometry-based acute action test; format: functional; design: scale not given: the % may be the effect or the level left; outline: as §1
[24] = system: Photobacterium leiognathi; assay: Antibacterial activity against Photobacterium leiognathi Sh1 assessed as inhibition of bacterial luminescence at 0.025 mg/mL after 16 to 18 hrs by bioluminometry-based chronic action test; design: scale not given: the % may be the effect or the level left
[25] = system: CAKI-1; assay: Cytotoxicity against human Caki1 cells assessed as cell growth at 10^-5 M after 48 hrs by SRB assay; format: functional; details: CAKI-1, 48 h, read-out: Activity; outline: as §5
[26] = system: MOLT-4; assay: Cytotoxicity against human MOLT4 cells assessed as cell growth at 10^-5 M after 48 hrs by SRB assay; format: functional; details: MOLT-4, 48 h, read-out: Activity; outline: as §6
[27] = system: EKVX; assay: Cytotoxicity against human EKVX cells assessed as cell growth at 10^-5 M after 48 hrs by SRB assay; format: functional; details: read-out: Activity; outline: as §5
[28] = system: SF-295; assay: Cytotoxicity against human SF295 cells assessed as cell growth at 10^-5 M after 48 hrs by SRB assay; format: functional; details: SF-295, 48 h, read-out: Activity; outline: as §6
[29] = system: SK-MEL-5; assay: Cytotoxicity against human SK-MEL-5 cells assessed as cell growth at 10^-5 M after 48 hrs by SRB assay; format: functional; details: SK-MEL-5, 48 h, read-out: Activity; outline: as §6
[30] = system: Escherichia coli; assay: Antibacterial activity against Escherichia coli assessed as zone of inhibition at 0.5 mg/mL after 24 hrs by stiff-plate agar-diffusion method; format: functional; details: read-out: DIZ
[31] = system: Escherichia coli; assay: Antibacterial activity against Escherichia coli assessed as zone of inhibition at 0.1 mg/mL after 24 hrs by stiff-plate agar-diffusion method; format: functional; details: read-out: DIZ
[32] = system: Staphylococcus aureus; assay: Antibacterial activity against Staphylococcus aureus assessed as zone of inhibition at 0.5 mg/mL after 24 hrs by stiff-plate agar-diffusion method; format: functional; details: read-out: DIZ
[33] = system: Staphylococcus aureus; assay: Antibacterial activity against Staphylococcus aureus assessed as zone of inhibition at 0.1 mg/mL after 24 hrs by stiff-plate agar-diffusion method; format: functional; details: read-out: DIZ
[34] = system: Mycobacterium; assay: Antibacterial activity against Mycobacterium luteum assessed as zone of inhibition at 0.5 mg/mL after 24 hrs by stiff-plate agar-diffusion method; format: functional; details: read-out: DIZ
[35] = system: Mycobacterium; assay: Antibacterial activity against Mycobacterium luteum assessed as zone of inhibition at 0.1 mg/mL after 24 hrs by stiff-plate agar-diffusion method; format: functional; details: read-out: DIZ
[36] = system: Yamadazyma tenuis; assay: Antifungal activity against Candida tenuis assessed as zone of inhibition at 0.5 mg/mL after 48 to 72 hrs by stiff-plate agar-diffusion method; format: functional; details: read-out: DIZ
[37] = system: Yamadazyma tenuis; assay: Antifungal activity against Candida tenuis assessed as zone of inhibition at 0.1 mg/mL after 48 to 72 hrs by stiff-plate agar-diffusion method; format: functional; details: read-out: DIZ
[38] = system: Aspergillus niger; assay: Antifungal activity against Aspergillus niger assessed as zone of inhibition at 0.5 mg/mL after 48 to 72 hrs by stiff-plate agar-diffusion method; format: functional; details: read-out: DIZ
[39] = system: Aspergillus niger; assay: Antifungal activity against Aspergillus niger assessed as zone of inhibition at 0.1 mg/mL after 48 to 72 hrs by stiff-plate agar-diffusion method; format: functional; details: read-out: DIZ
[40] = in the assay text read “after 16 to 18 hrs” for “after 10 mins”

Row | SMILES | Activity [1] | Activity [2, 40] | Activity [3, 40] | Activity [4] | Activity [5] | Activity [6] | Activity [7] | Activity [8] | Activity [9] | growth at 10 µM [10] | growth at 10 µM [11] | growth at 10 µM [12] | growth at 10 µM [13] | growth at 10 µM [14] | growth at 10 µM [15] | growth at 10 µM [16] | growth at 10 µM [19] | growth at 10 µM [20] | Activity [22] | Activity [23] | also measured
1 | O=C(O)CSc1nc2ccccc2c2nc(=O)c(-c3ccccc3)nn12 | 75% | 40.9% | 3.6% | inactive | inactive | inactive | inactive | inactive | inactive | 92.5% | 86.6% | 89% | 90.8% | 92% | 91.9% | 82.5% | 93.2% | 97% | 50% | 100% | growth at 10 µM [17]: 91.4%; growth at 10 µM [18]: 96.8%; Activity [21, 40]: 34%
2 | CCC1C2CCC(C2)C1NC(=O)CSc1nc2ccccc2c2nc(=O)c(-c3ccc(C)cc3)nn12 (stereo unspecified) | 96% | 120% | 44% |  | inactive | inactive | inactive | inactive | inactive |  |  |  |  |  |  |  |  |  | 120% | 110% | Activity [24]: 100%
3 | Cc1ccc(-c2nn3c(SCC(=O)O)nc4ccccc4c3nc2=O)cc1 | 20% | 255.3% | 0% | inactive | inactive | inactive | inactive | inactive | inactive | 95.6% | 74.2% | 85.3% | 86.5% | 94.5% | 68% | 96.5% | 95.1% | 89.9% | 0% | 91.7% | growth at 10 µM [25]: 82.8%; growth at 10 µM [26]: 84.9%; growth at 10 µM [27]: 95%; growth at 10 µM [28]: 84.3%; growth at 10 µM [29]: 96%; Activity [21, 40]: 93.3%
4 | COc1ccc(-c2nn3c(SCC(=O)Nc4ccc(C56CC7CC(CC(C7)C5)C6)cc4)nc4ccccc4c3nc2=O)cc1 | 59.57% |  |  |  |  |  |  |  |  |  |  |  |  |  |  |  |  |  | 59.57% | 76.6% | Activity [2]: 34.62%; Activity [3]: 76.92%; zone of inhibition at 500 µg/mL [30]: 0 mm; zone of inhibition at 100 µg/mL [31]: 0 mm; zone of inhibition at 500 µg/mL [32]: 0 mm; zone of inhibition at 100 µg/mL [33]: 7 mm; zone of inhibition at 500 µg/mL [34]: 0 mm; zone of inhibition at 100 µg/mL [35]: 0 mm; zone of inhibition at 500 µg/mL [36]: 0 mm; zone of inhibition at 100 µg/mL [37]: 0 mm; zone of inhibition at 500 µg/mL [38]: 0 mm; zone of inhibition at 100 µg/mL [39]: 0 mm; Activity [21]: 48.72%
